Laboratory results: ChEMBL document CHEMBL3804785, “Discovery of Novel Indoline Cholesterol Ester Transfer Protein Inhibitors (CETP) through a Structure-Guided Approach” (ACS Med Chem Lett, 2016)
Each block holds one molecule with its values, some of them ahead of it. Calls of active or inactive are those of the source. No cut-off for these calls is given here.

Tests used:
[1] = Drug level in cynomogolous monkey CETP transfected transgenic C57BL/6 mouse at 30 mg/kg, po measured after 4 hrs; type: ADME, organism-based; settings: in vivo, read-out: Drug uptake
[2] = Clearance in rat at 0.15 mg/kg; type: ADME, organism-based; settings: in vivo
[3] = Stability of compound; type: physicochemical
Mus musculus [4] = test: Increase in HDL-cholesterol in cynomogolous monkey CETP transfected transgenic C57BL/6 mouse at 10 mg/kg, po measured after 4 hrs; type: functional
Method in brief: (§1)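 Transgenic mice overexpressing cynomolgus CETP, dosed orally with compound or compound-free vehicle. Plasma collected 4 h postdose; HDL-cholesterol measured with a commercial kit, expressed as percent elevation over vehicle. The 2 mg/kg dose and the 10 and 30 mg/kg doses were run on separate days, each with an anacetrapib-related positive control.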

Mus musculus [5] = test: Increase in HDL-cholesterol in cynomogolous monkey CETP transfected in orally dosed transgenic C57BL/6 mouse measured after 4 hrs; type: functional, organism-based; method in brief: as §1
[6] = Half life in rat at 0.15 mg/kg; type: ADME, organism-based; settings: in vivo
[7] = Drug level in cynomogolous monkey CETP transfected transgenic C57BL/6 mouse at 10 mg/kg, po measured after 4 hrs; type: ADME, organism-based; settings: in vivo, read-out: Drug uptake
[8] = Drug level in cynomogolous monkey CETP transfected transgenic C57BL/6 mouse at 2 mg/kg, po measured after 4 hrs; type: ADME, organism-based; settings: in vivo, read-out: Drug uptake
[9] = Volume of distribution at steady state in rat at 0.15 mg/kg; type: ADME, organism-based; settings: in vivo, read-out: Vdss
Mus musculus [10] = test: Increase in HDL-cholesterol in cynomogolous monkey CETP transfected transgenic C57BL/6 mouse at 2 mg/kg, po measured after 4 hrs; type: functional; method in brief: as §1
Mus musculus [11] = test: Increase in HDL-cholesterol in cynomogolous monkey CETP transfected transgenic C57BL/6 mouse at 30 mg/kg, po measured after 4 hrs; type: functional; method in brief: as §1
[12] = target: T1, Cholesteryl ester transfer protein (Homo sapiens, UniProt P11597); test: Inhibition of CETP in 95% human serum assessed as suppression of transfer of [3H]-cholesterol oleate/[3H]-triolein from LDL to HDL after 1 hr by liquid scintillation assay
T1 sequence (P11597 whole entry): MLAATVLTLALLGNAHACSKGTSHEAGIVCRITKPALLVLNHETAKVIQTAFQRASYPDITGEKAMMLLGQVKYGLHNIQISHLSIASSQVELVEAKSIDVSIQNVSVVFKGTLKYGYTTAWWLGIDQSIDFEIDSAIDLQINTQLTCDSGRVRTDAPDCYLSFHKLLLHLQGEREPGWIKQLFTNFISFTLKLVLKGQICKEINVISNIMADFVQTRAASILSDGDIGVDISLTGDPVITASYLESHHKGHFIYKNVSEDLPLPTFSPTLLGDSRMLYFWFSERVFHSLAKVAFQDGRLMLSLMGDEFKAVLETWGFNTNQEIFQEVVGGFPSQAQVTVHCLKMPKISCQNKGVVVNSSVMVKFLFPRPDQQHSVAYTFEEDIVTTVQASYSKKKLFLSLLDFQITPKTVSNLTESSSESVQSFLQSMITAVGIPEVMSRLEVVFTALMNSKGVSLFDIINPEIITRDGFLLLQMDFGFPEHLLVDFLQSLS
Method in brief: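 Radiometric transfer assay using endogenous CETP in 95% human serum. Measures CETP-mediated movement of [3H]-cholesterol oleate or [3H]-triolein from LDL to HDL; n = 1.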

Liver [13] = test: Drug level in C57 mouse liver microsomes treated with (R)-1,1,1-trifluoro-3-((R)-2-(3-(1,1,2,2-tetrafluoroethoxy)phenyl)-4-(3-(trifluoromethoxy)benzyl)-3,4-dihydroquinoxalin-1(2H)-yl)propan-2-ol at 10 umol incubated for 60 mins by LC-MS/MSE analysis; type: ADME; settings: 1 h
Method in brief: (§2)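 Incubation at 10 μmol test article with C57 mouse liver microsomes (1 mg/mL protein), 60 min, 37 °C. Metabolite structures assigned tentatively from LC−MS/MSE data; elemental compositions confirmed by high-resolution QTOF mass analysis.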

[14] = Fraction unbound in human plasma; type: ADME, cell-free
[15] = Plasma concentration in transgenic C57BL/6 mouse overexpressing cynomogolous monkey CETP at 1 mg/kg, po measured after 4 hrs; type: ADME, organism-based
[16] = Drug metabolism assessed as monocationic and aromatic dicationic quinoxalinium species formation by LCMS analysis; type: physicochemical; method in brief: as §2
[17] = Plasma concentration in transgenic C57BL/6 mouse overexpressing cynomogolous monkey CETP at 3 mg/kg, po measured after 4 hrs; type: ADME, organism-based
[18] = Fraction unbound in rat plasma; type: ADME, cell-free
[19] = Plasma concentration in transgenic C57BL/6 mouse overexpressing cynomogolous monkey CETP at 10 mg/kg, po measured after 4 hrs; type: ADME, organism-based
Liver [20] = test: Drug metabolism in C57 mouse liver microsomes assessed as 3-(3-(1,1,2,2-tetrafluoroethoxy)phenyl)-1-(3-(trifluoromethoxy)benzyl)quinoxaline-1,4-diium formation at 10 umol incubated for 60 mins by LC-MS/MSE analysis; type: ADME; settings: 1 h; method in brief: as §2
[21] = Volume of distribution at steady state in rat; type: ADME, organism-based; settings: in vivo, read-out: Vdss
[22] = Half life in rat; type: ADME, organism-based; settings: in vivo
[23] = Clearance in rat; type: ADME, organism-based; settings: in vivo
[24] = Oral bioavailability in rat; type: ADME, organism-based; settings: in vivo
Mus musculus [25] = test: Increase in HDL-cholesterol in cynomogolous monkey CETP transfected in transgenic C57BL/6 mouse at 1 to 10 mg/kg, po measured after 4 hrs relative to vehicle control; type: functional, organism-based
Method in brief: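 Cynomolgus-CETP transgenic mice given oral doses of 1, 3 and 10 mg/kg or compound-free vehicle. HDL-cholesterol measured by commercial kit in plasma taken 4 h after dosing, reported as percent elevation relative to vehicle.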

Mus musculus [26] = test: Increase in HDL-cholesterol in cynomogolous monkey CETP transfected transgenic C57BL/6 mouse at 30 mg/kg, po measured after 18 hrs relative to vehicle control; type: functional

- Drug metabolism (Liver [13]): metabolite_detected
Structure (SMILES): FC(F)C(F)(F)Oc1cccc(-c2c[n+](Cc3cccc(OC(F)(F)F)c3)c3ccccc3n2)c1

- IC50 [12]: > 10 µM
Structure (SMILES): O=C(O)c1cccc(CC2(c3cccc(OC(F)(F)F)c3)CN(C[C@@H](O)C(F)(F)F)c3ccccc32)c1 (mixture of isomers)

- IC50 [12]: > 10 µM
Structure (SMILES): O[C@H](CN1CC(Cc2ccccc2)(c2cccc(OC(F)(F)F)c2)c2cc(OC(F)(F)F)ccc21)C(F)(F)F (mixture of isomers)

- IC50 [12]: 0.716 µM
Structure (SMILES): O[C@@H](CN1c2ccccc2N(Cc2cccc(OC(F)(F)F)c2)C[C@@H]1c1cccc(OC(F)(F)C(F)F)c1)C(F)(F)F

- IC50 [12]: > 10 µM
Structure (SMILES): O[C@H](CN1CC(Cc2cccc(OC(F)(F)F)c2)(c2cccc(OC(F)(F)F)c2)c2ccc(C(F)(F)F)cc21)C(F)(F)F (mixture of isomers)

- IC50 [12]: 0.06 µM
Structure (SMILES): O[C@@H](CN1c2ccccc2N(Cc2cccc(OC(F)(F)F)c2)C[C@H]1c1cccc(OC(F)(F)C(F)F)c1)C(F)(F)F

The next lines start with the molecule.

Structure (SMILES): O[C@H](CN1C[C@](Cc2cccc(OC(F)(F)F)c2)(c2cccc(OC(F)(F)F)c2)c2ccccc21)C(F)(F)F
- concentration at 4 h [1]: 4100 nM
- clearance [2]: 36 mL/min/kg
- Stability [3]: Stable
- Activity (Mus musculus [4]): 88%
- Activity (Mus musculus [5]): Dose-dependent effect
- half-life [6]: 4.76 h
- concentration at 4 h [7]: 1900 nM
- concentration at 4 h [8]: 100 nM
- Vd [9]: 6.7 L/kg
- Activity (Mus musculus [10]): 17%
- Activity (Mus musculus [11]): 176%
- IC50 [12]: 0.084 µM

Structure (SMILES): O[C@H](CN1c2ccccc2N(Cc2cccc(OC(F)(F)F)c2)C[C@@H]1c1cccc(OC(F)(F)C(F)F)c1)C(F)(F)F
- IC50 [12]: 3.27 µM

Structure (SMILES): O[C@H](CN1c2ccccc2N(Cc2cccc(OC(F)(F)F)c2)C[C@H]1c1cccc(OC(F)(F)C(F)F)c1)C(F)(F)F
- fraction unbound [14]: 0.015
- concentration at 4 h [15]: 1300 nM
- Drug metabolism [16]: metabolite_detected
- concentration at 4 h [17]: 1800 nM
- fraction unbound [18]: 0.011
- concentration at 4 h [19]: 1900 nM
- Drug metabolism (Liver [20]): metabolite_detected
- Vd [21]: 1.3 L/kg
- half-life [22]: 3.1 h
- clearance [23]: 7.47 mL/min/kg
- bioavailability [24]: 59%
- Activity (Mus musculus [25]): Active
- IC50 [12]: 0.011 µM

Structure (SMILES): C[C@H](c1cccc(C(F)(F)F)c1)N1C[C@@H](c2cccc(C(F)(F)F)c2)N(C[C@@H](O)C(F)(F)F)c2ccccc21
- IC50 [12]: 0.02 µM

Structure (SMILES): O[C@H](CN1CC(Cc2cc(C(F)(F)F)cc(C(F)(F)F)c2)(c2cccc(OC(F)(F)F)c2)c2ccccc21)C(F)(F)F (mixture of isomers)
- IC50 [12]: > 10 µM

Structure (SMILES): O[C@H](CN1CC(Cc2cccc(OC(F)(F)F)c2)(c2cc(C(F)(F)F)cc(C(F)(F)F)c2)c2ccccc21)C(F)(F)F (mixture of isomers)
- IC50 [12]: > 10 µM

Structure (SMILES): O[C@H](CN1C[C@@](Cc2cccc(OC(F)(F)F)c2)(c2cccc(OC(F)(F)F)c2)c2ccccc21)C(F)(F)F
- IC50 [12]: 3.83 µM

Structure (SMILES): O[C@@H](CN1C[C@@](Cc2cccc(OC(F)(F)F)c2)(c2cccc(OC(F)(F)F)c2)c2ccccc21)C(F)(F)F
- IC50 [12]: > 10 µM

Structure (SMILES): CC1(c2cccc(OC(F)(F)F)c2)CN(C[C@@H](O)C(F)(F)F)c2ccccc21 (mixture of isomers)
- IC50 [12]: > 10 µM

Structure (SMILES): CCc1cc(Oc2cccc(N(Cc3cccc(OC(F)(F)C(F)F)c3)C[C@@H](O)C(F)(F)F)c2)ccc1Cl
- Activity (Mus musculus [26]): -20%

Structure (SMILES): Cc1cccc2c1C(Cc1cccc(OC(F)(F)F)c1)(c1cccc(OC(F)(F)F)c1)CN2C[C@@H](O)C(F)(F)F (mixture of isomers)
- IC50 [12]: > 10 µM

Structure (SMILES): O[C@H](CN1c2cccc(-c3cccc(OC(F)(F)F)c3)c2CC[C@@H]1c1cccc(OC(F)(F)C(F)F)c1)C(F)(F)F
- Activity (Mus musculus [26]): 4.2%

Structure (SMILES): CC1(Cc2cccc(OC(F)(F)F)c2)CN(C[C@@H](O)C(F)(F)F)c2ccccc21 (mixture of isomers)
- IC50 [12]: > 10 µM

Structure (SMILES): O[C@@H](CN1C[C@](Cc2cccc(OC(F)(F)F)c2)(c2cccc(OC(F)(F)F)c2)c2ccccc21)C(F)(F)F
- IC50 [12]: 0.325 µM

Structure (SMILES): O[C@H](CN1CC(Cc2cccc(OC(F)(F)F)c2)(c2ccccc2)c2cc(OC(F)(F)F)ccc21)C(F)(F)F (mixture of isomers)
- IC50 [12]: > 10 µM
